These results are taken from PubChem BioAssay.

Activity calls are given as the source filed them.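 Rule for the calls, unless noted: active = NADPH fluorescence slope more negative than the mean of all samples by about 3 SD, 99.7% confidence; inactive = the rest.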

The nature of assay [1]: inhibitors of TNFa-induced NFkB p65 translocation, primary screen, imaging, HUVEC, MLSMR starter and 10KST1 sets (AID 438;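 active = inhibition above 20% together with a positive visual image hit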;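 note: compound added about 3h40 before a 20 min TNFalpha stimulation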;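 for inhibition: signal is the nuclear over cytoplasmic p65 intensity ratio per well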). Particulars: HUVEC TNFa-induced p65 nuclear translocation; cell count: measured here: nuclei count (cytotoxicity indicator), at 2.08 µM; inhibition: at 2 µM, stronger effect = higher value, 0% TNFa-plus-vehicle, 100% no-TNFa wells.
A short description of assay [2]: inhibitors of mutant huntingtin aggregation, primary screen, imaging, exon1htt(103Q)mCFP cells, high-content imaging (AID 483;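 active = visual image review flags a hit and inhibition of aggregation exceeds 20%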;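 note: compound exposure lasted 3 days before fixation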;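 for nuclei count: percent of the per-plate median nuclei count of sample wells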). Conditions: exon1htt(103Q)mCFP cell line, aggregate imaging, at 2 µM; inhibition of aggregation: stronger effect = higher value; nuclei count: measured here: cell count, toxicity.
A short description of assay [3]: inhibitors of E-selectin induction by TNFa, primary screen, imaging, HUVEC, immunofluorescence, MLSMR starter and 10KST1 sets (AID 487;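 active = visually confirmed hit in the image check and inhibition above 20%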;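 for inhibition: signal is fraction of cell area covered by stained E-selectin grains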;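 for nuclei count: 100% = median nuclei count of all wells on the same plate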). Particulars: HUVEC TNFalpha-induced E-selectin immunofluorescence imaging, at 2 µM; inhibition: stronger effect = higher value; nuclei count: measured here: cell number, toxicity.
For assay [4], the target named is Voltage-gated potassium channel subunit beta-2 (Rattus norvegicus) (UniProt P62483). Briefly: KvBeta enzyme negative modulators, primary screen, biochemical, NADPH fluorescence (AID 622;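 active = fluorescence slope higher than the sample average by over 3 SD, cut at about -0.22 in these data, passing the limit was not always enough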;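 note: slope of raw intensity against log time taken from 70 to 1610 s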). Particulars: recombinant KvBeta, 4-cyanobenzaldehyde reduction, at 10 µM, stronger effect = higher value.
Assay [5] has the same target. The experiment in a line: KvBeta positive modulators, primary screen, biochemical, NADPH fluorescence (AID 623).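 Note: fluorescence intensity change per second fitted from 20 to 320 s.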 Conditions: Recombinant KvBeta, NADPH fluorescence decrease slope, 10 min; at 10 µM; stronger effect = lower value.
Assay [6] deals with Muscarinic acetylcholine receptor M4 (Homo sapiens) (UniProt P08173). Briefly: compounds altering M4/GIRK thallium flux, either direction, primary screen, M4 allosteric agonist project, cell-based, HEK293 M4/GIRK, BTC-AM (AID 625;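 active = fluorescence slope after compound addition differing from the mean of all tested samples at 99.7% confidence, mostly higher but some lower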;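 note: thallium influx through GIRK channels coupled to M4 in HEK293 cells with BTC-AM dye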). Particulars: at 10 µM, actives lie on both sides. The method, boiled down: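 Material: HEK293 cells with M4 receptor and GIRK channels; Times: cells overnight at 37 °C, BTC-AM loading 1 h, reads 2 min total; Technique: kinetic BTC-AM fluorescence sampled at 1 Hz, 10 s pre-addition baseline; Read-out basis: slope over 15–24 s of trace normalized to starting intensity; Controls: carbachol positive, DMSO negative.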

Assay [7] can be described thus: inhibitors of Sendai virus-induced IRF3 signaling, primary screen, TLR/RLR signaling modifier project, cell-based, Sendai virus stimulus, luciferase, 10K MLSCN set (AID 602276;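 active = inhibition at or above 50% at 10 µM; inactive = inhibition below 50%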;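 note: firefly luciferase from ISG56 promoter only with Renilla not read in this screen; 0% = Sendai virus plus DMSO and 100% = medium plus DMSO without virus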). Conditions: HEK293 RL24 IRF3 luciferase reporter, at 10 µM, stronger effect = higher value.
The nature of assay [8]: inhibitors of poly I:C-induced TLR3 signaling, primary screen, cell-based, poly I:C stimulus, luciferase, 10K MLSCN set (AID 602277;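 active = inhibition of the reporter signal at or above 50%; inactive = inhibition below 50%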). Conditions: HEK293-TLR3 RL24 IRF3 luciferase reporter, at 10 µM, stronger effect = higher value.

Sequence of Muscarinic acetylcholine receptor M4 (Homo sapiens) (P08173 whole entry, looked up): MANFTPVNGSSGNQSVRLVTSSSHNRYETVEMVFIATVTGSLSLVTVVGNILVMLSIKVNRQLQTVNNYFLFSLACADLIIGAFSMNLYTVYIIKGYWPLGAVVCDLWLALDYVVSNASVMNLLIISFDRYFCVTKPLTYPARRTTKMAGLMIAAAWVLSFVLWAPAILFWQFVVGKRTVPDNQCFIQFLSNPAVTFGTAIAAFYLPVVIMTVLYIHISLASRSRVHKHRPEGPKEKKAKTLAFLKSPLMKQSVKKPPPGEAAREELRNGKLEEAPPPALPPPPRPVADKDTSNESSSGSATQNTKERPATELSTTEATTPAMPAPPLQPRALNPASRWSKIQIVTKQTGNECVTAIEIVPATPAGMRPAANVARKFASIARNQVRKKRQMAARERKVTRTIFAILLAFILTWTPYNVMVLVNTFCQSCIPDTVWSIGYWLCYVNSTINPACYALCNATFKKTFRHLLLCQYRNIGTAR
Sequence of Voltage-gated potassium channel subunit beta-2 (Rattus norvegicus) (P62483 whole entry, looked up): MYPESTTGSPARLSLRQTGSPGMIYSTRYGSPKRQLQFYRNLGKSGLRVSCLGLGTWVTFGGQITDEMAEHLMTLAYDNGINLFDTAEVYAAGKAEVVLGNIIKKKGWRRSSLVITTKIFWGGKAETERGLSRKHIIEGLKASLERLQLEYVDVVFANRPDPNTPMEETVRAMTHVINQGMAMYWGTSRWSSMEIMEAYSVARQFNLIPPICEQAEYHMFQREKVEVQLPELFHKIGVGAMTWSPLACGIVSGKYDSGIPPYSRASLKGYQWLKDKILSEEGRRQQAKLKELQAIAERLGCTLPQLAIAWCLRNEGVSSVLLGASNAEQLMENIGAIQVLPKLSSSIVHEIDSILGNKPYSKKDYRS

For `CCC(=O)N1CCc2cc(S(=O)(=O)CCC(=O)Nc3c(C)n(C)n(-c4ccccc4)c3=O)ccc21`, the cell count in assay [1] stood at 598. Besides, the inhibition (usually the drop in the measured response relative to a control, in per cent) in assay [1] was 7.7% (inactive); in assay [3], -110% (inactive); in assay [7] it was 2.43% (inactive); in assay [8], 13.1% (inactive). Moreover, the inhibition of aggregation in assay [2] is -10.8% (inactive). Moreover, the figures for the nuclei count in assay [2] and in assay [3] were 116% and 121%, respectively. The fluorescence slope in assay [4] is -0.434 (inactive); in assay [6] it was 0.00486 (inactive). For the same molecule, the NADPH fluorescence slope in assay [5] is 0.000106 (inactive).
With `CCOC(=O)CNc1ccc2c(c1)OCO2`, the cell count in assay [1] is 368. Besides, the inhibition is -7.7% (inactive) in assay [1], -105% (inactive) in assay [3], 8.79% (inactive) in assay [7] and 12.5% (inactive) in assay [8]. Further, the inhibition of aggregation in assay [2] was 8.3% (inactive). Further, the results for the nuclei count in assay [2] and in assay [3] were 99.8% and 118%, respectively. Also, the fluorescence slope in assay [4] was -0.488 (inactive); in assay [6], 0.00399 (inactive). The NADPH fluorescence slope in assay [5] was -0.000182 (inactive).
Turning to `c1ccc2c(c1)C(=Nn1cnnc1)c1ccccc1-2`, the cell count in assay [1] is 606. Also, the inhibition is -3.4% (inactive) in assay [1], -107% (inactive) in assay [3], 10.6% (inactive) in assay [7] and 11% (inactive) in assay [8]. For the same molecule, the inhibition of aggregation in assay [2] was 15.7% (inactive). Moreover, the nuclei count in assay [2] was 101%; in assay [3], 122%. Further, the fluorescence slope was -0.448 (inactive) in assay [4] and 0.00319 (inactive) in assay [6]. Besides, in assay [5], the NADPH fluorescence slope was -6.8e-05 (inactive).
Regarding `C/C(NC1CCCC1)=C(/C#N)C(N)=O`, in assay [1], the cell count came to 396. For the same molecule, the inhibition in assay [1] was -23.5% (inactive); in assay [3] it was -38.9% (inactive); in assay [7], 16.9% (inactive); in assay [8], 22.8% (inactive). In addition, in assay [2], the inhibition of aggregation is -0.6% (inactive). The nuclei count amounted to 108% in assay [2] and 144% in assay [3]. The figures for the fluorescence slope in assay [4] and in assay [6] were -0.583 (inactive) and 0.00436 (inactive), respectively. In addition, the NADPH fluorescence slope in assay [5] is -2.4e-05 (inactive).
As for `CCOC(=O)C1CCN(S(=O)(=O)c2cc(Cl)c(C)cc2OC)CC1`, the cell count in assay [1] was found to be 441. In addition, the inhibition was -9.5% (inactive) in assay [1], -41% (inactive) in assay [3], 19.9% (inactive) in assay [7] and 38.6% (inactive) in assay [8]. Moreover, the inhibition of aggregation in assay [2] is -0.9% (inactive). Moreover, the nuclei count amounted to 109% in assay [2] and 116% in assay [3]. For the same molecule, the fluorescence slope is -0.587 (inactive) in assay [4] and 0.00585 (inactive) in assay [6]. Also, the NADPH fluorescence slope in assay [5] is 1.4e-05 (inactive).
On to `Cc1[nH]nc2c1C1(CCN(C(=O)c3ccccc3)CC1)C(C#N)=C(N)O2`, for which, in assay [1], the cell count is 316. In addition, the inhibition in assay [1] was -17% (inactive); in assay [3], 23.5% (inactive); in assay [7] it was 26.8% (inactive); in assay [8], 32.8% (inactive). Further, the inhibition of aggregation in assay [2] is 22.6% (inactive). Further, the nuclei count was found to be 74.8% in assay [2] and 114% in assay [3]. Also, the values for the fluorescence slope in assay [4] and in assay [6] were -0.598 (inactive) and 0.00593 (inactive), respectively. For the same molecule, the NADPH fluorescence slope in assay [5] was -2.2e-06 (inactive).
Consider `OCCn1c(CSc2nnc(-c3ccco3)n2-c2ccccc2)nc2ccc(Cl)cc21`, for which the cell count in assay [1] came to 724. For the same molecule, the inhibition is 10.5% (inactive) in assay [1], 14.6% (inactive) in assay [3], 9.6% (inactive) in assay [7] and 24.7% (inactive) in assay [8]. The inhibition of aggregation in assay [2] was 6.6% (inactive). Also, the nuclei count in assay [2] amounted to 78.4%; in assay [3], 90.8%. In addition, the fluorescence slope was -0.574 (inactive) in assay [4] and 0.00847 (inactive) in assay [6]. In addition, the NADPH fluorescence slope in assay [5] was -3.2e-05 (inactive).
For the molecule `Cc1cc(-c2ccccc2)nc2cc(C(=O)NCCCn3ccnc3)nn12`, in assay [1], the cell count turned out to be 908. For the same molecule, the inhibition in assay [1] is 6.4% (inactive); in assay [3] it was -160% (inactive); in assay [7], 16.4% (inactive); in assay [8] it was 25.4% (inactive). For the same molecule, the inhibition of aggregation in assay [2] was 19.7% (inactive). Besides, the nuclei count in assay [2] worked out at 86.1%; in assay [3], 112%. The fluorescence slope was -0.362 (inactive) in assay [4] and 0.007 (inactive) in assay [6]. Also, the NADPH fluorescence slope in assay [5] is 1.5e-05 (inactive).
Regarding `C[C@H](NC(=O)OC(C)(C)C)C(=O)NCC1CCC(C(=O)O)CC1` (some centres undefined), in assay [1], the cell count was 376. Moreover, the inhibition is -1.1% (inactive) in assay [1], -23.6% (inactive) in assay [3], 16.6% (inactive) in assay [7] and 21.3% (inactive) in assay [8]. Moreover, the inhibition of aggregation in assay [2] is 4% (inactive). Also, the nuclei count worked out at 103% in assay [2] and 101% in assay [3]. Further, the fluorescence slope is -0.536 (inactive) in assay [4] and 0.00501 (inactive) in assay [6]. Further, the NADPH fluorescence slope in assay [5] was 1.9e-05 (inactive).
`O=C(CN1CCOCC1)Nc1cccc(C(=O)Nc2cccc(C(F)(F)F)c2)c1`: in assay [1], the cell count was 199. The inhibition is 4.3% (inactive) in assay [1], 1.6% (inactive) in assay [3], 7.38% (inactive) in assay [7] and -4.66% (inactive) in assay [8]. For the same molecule, in assay [2], the inhibition of aggregation was 12.5% (inactive). Further, the nuclei count was 90.7% in assay [2] and 89.1% in assay [3]. Besides, the fluorescence slope in assay [4] is -0.574 (inactive); in assay [6], 0.0065 (inactive). In addition, the NADPH fluorescence slope in assay [5] is -6e-05 (inactive).
In the case of `COC(=O)C(F)(F)Sc1c(C)[nH]c2ccccc12`, the cell count in assay [1] is 699. Moreover, the inhibition is -2.1% (inactive) in assay [1], 41.7% (inactive) in assay [3], 25.1% (inactive) in assay [7] and 27% (inactive) in assay [8]. Moreover, the inhibition of aggregation in assay [2] was 13.7% (inactive). The nuclei count in assay [2] was determined as 94.7%; in assay [3], 108%. Further, the fluorescence slope in assay [4] was -0.444 (inactive); in assay [6], 0.00468 (inactive). In assay [5], the NADPH fluorescence slope is -1.5e-05 (inactive).
Take `CC(C)(C)OC(=O)N1CCN(c2ccc(NC(=O)c3cc4ccccc4oc3=O)cc2)CC1`: the cell count in assay [1] is 409. In addition, the inhibition was 4.4% (inactive) in assay [1], -52.6% (inactive) in assay [3], 16.2% (inactive) in assay [7] and -11.3% (inactive) in assay [8]. Also, the inhibition of aggregation in assay [2] is -4.1% (inactive). Besides, the values for the nuclei count in assay [2] and in assay [3] were 110% and 107%, respectively. Also, the fluorescence slope is -0.582 (inactive) in assay [4] and 0.0076 (inactive) in assay [6]. In addition, the NADPH fluorescence slope in assay [5] is -4.9e-05 (inactive).
Consider `Cc1ccc(-n2nnnc2SCC(=O)N2CCN(C(=O)c3ccco3)CC2)c(C)c1`, for which the cell count in assay [1] came out at 731. Besides, the inhibition in assay [1] was -4.4% (inactive); in assay [3], -5.5% (inactive); in assay [7], 1.61% (inactive); in assay [8], 10.6% (inactive). Further, the inhibition of aggregation in assay [2] was 27.6% (inactive). In addition, the nuclei count worked out at 91% in assay [2] and 109% in assay [3]. Moreover, the fluorescence slope in assay [4] was -0.568 (inactive); in assay [6], 0.00555 (inactive). The NADPH fluorescence slope in assay [5] was -5.4e-05 (inactive).
In the case of `O=C(CSc1nc2ccccc2c(=O)n1CCC(=O)N1CCCCC1)NCc1ccccc1`, the cell count in assay [1] is 495. Besides, the inhibition in assay [1] is -7.5% (inactive); in assay [3] it was 16.9% (inactive); in assay [7], 17.4% (inactive); in assay [8], 24.1% (inactive). In addition, in assay [2], the inhibition of aggregation was 1% (inactive). In addition, the nuclei count is 103% in assay [2] and 101% in assay [3]. In addition, the results for the fluorescence slope in assay [4] and in assay [6] were -0.507 (inactive) and 0.00538 (inactive), respectively. The NADPH fluorescence slope in assay [5] was 1.6e-05 (inactive).
